ChEMBL document CHEMBL1132360, “N-Substituted (2,3-dihydro-1,4-benzodioxin-2-yl)methylamine derivatives as D(2) antagonists/5-HT(1A) partial agonists with potential as atypical antipsychotic agents” (J Med Chem, 1999)

Tests used:
[1] = target: T1, 5-hydroxytryptamine receptor 1A (Rattus norvegicus) (UniProt P19327); experiment: The compound was tested binding affinity against 5-hydroxytryptamine 1A receptor from rat brain using [3H]8-OH-DPAT as radioligand at 10e-6 M.
T1 sequence (whole entry): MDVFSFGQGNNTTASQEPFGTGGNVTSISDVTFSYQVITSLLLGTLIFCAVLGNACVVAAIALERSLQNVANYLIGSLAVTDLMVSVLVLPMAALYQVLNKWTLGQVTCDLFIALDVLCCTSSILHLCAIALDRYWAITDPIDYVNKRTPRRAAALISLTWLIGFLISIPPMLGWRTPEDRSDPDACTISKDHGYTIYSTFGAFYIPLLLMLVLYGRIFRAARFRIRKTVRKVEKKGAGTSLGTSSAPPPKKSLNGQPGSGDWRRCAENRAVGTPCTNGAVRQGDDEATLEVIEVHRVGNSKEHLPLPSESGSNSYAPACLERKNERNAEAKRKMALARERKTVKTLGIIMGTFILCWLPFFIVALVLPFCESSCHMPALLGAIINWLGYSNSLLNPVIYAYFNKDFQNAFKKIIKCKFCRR
Method in brief: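 Adult male CD rat hippocampal membranes (endogenous 5-HT removed by 37 °C, 10 min incubation) in 50 mM Tris-HCl pH 7.7 plus CaCl2, ascorbate, pargyline; incubated with 2 nM [3H]8-OH-DPAT and test compound at 10⁻⁶ M, 30 min, 25 °C; 10 μM 5-HT defines nonspecific binding. Specific binding with and without compound gives percent displacement.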

[2] = target: Adrenergic receptor alpha-1 (Homo sapiens) (UniProt P35348+P25100+P35368); experiment: Compound was tested for binding affinity towards Alpha-1 adrenergic receptor in human cortex membranes; format: cell membranes; conditions: concentration not given here
Method in brief: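 Postmortem human cortex membranes (stored −80 °C, final in 50 mM Tris-HCl pH 7.6) incubated with [3H]prazosin 0.1 nM and compound at 10⁻⁶ M or 10 concentrations, 30 min at 30 °C; phentolamine 5 μM defines nonspecific binding. Bound ligand by filtration and scintillation counting; Ki from IC50 by Cheng–Prusoff, ±SEM; percentages are displacement at 10⁻⁶ M.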

[3] = target: T2, Adrenergic receptor alpha-1 (Homo sapiens, UniProt P35348+P25100+P35368); experiment: Binding affinity towards Alpha-1 adrenergic receptor in human cortex membranes; format: cell membranes
T2 sequence (P35348 whole entry): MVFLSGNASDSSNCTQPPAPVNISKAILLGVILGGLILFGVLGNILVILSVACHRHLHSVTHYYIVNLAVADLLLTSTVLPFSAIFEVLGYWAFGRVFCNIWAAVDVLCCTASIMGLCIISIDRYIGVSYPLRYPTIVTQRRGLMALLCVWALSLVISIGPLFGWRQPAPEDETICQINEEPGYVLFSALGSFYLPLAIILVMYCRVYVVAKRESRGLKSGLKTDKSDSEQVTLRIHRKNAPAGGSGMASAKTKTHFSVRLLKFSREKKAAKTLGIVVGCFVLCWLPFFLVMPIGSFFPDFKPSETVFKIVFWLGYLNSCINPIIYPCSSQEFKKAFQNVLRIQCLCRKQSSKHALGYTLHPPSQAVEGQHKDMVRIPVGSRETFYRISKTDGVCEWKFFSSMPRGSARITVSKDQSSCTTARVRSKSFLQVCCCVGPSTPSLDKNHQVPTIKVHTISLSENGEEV
T2 sequence (P25100 whole entry): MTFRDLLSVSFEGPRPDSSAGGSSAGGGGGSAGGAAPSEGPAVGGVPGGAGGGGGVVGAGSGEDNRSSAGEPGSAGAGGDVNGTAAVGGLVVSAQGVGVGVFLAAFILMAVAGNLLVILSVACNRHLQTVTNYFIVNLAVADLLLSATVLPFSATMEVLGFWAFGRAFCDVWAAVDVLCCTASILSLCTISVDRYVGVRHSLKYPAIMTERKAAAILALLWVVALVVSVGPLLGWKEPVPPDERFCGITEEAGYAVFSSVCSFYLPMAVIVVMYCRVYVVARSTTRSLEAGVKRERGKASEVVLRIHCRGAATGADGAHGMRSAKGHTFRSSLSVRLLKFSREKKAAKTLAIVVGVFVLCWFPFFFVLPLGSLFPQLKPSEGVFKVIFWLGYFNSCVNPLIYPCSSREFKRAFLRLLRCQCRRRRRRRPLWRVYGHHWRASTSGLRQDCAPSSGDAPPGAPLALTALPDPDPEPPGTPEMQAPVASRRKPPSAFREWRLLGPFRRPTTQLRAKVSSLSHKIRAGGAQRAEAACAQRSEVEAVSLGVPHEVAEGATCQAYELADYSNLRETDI
T2 sequence (P35368 whole entry): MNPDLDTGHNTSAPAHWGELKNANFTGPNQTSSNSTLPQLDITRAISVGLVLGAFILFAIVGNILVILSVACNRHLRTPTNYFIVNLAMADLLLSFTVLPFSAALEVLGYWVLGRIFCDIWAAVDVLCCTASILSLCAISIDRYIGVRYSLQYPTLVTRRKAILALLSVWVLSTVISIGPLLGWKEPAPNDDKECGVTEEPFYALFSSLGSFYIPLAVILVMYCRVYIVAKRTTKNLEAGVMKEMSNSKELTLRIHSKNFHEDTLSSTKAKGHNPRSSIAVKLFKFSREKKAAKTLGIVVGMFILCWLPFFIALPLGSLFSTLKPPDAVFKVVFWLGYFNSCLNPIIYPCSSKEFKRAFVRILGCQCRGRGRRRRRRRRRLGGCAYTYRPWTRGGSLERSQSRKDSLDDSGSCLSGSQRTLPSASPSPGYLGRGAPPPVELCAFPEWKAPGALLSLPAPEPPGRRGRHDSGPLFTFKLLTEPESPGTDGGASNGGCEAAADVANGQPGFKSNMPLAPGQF

Mus musculus [4] = experiment: Antagonistic activity against apomorphine induced climbing in the mouse after po administration; format: functional
Method in brief: (§1)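 Male CD1 mice (20–25 g), groups of 10, dosed po with compound or vehicle ([…]) at set times before apomorphine 0.88 mg/kg sc. Each mouse placed in an inverted open-ended wire cage; climbing scored 0–2 at 10 and 20 min after apomorphine.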

[5] = target: T3, 5-hydroxytryptamine receptor 1A (Rattus norvegicus, UniProt P19327); experiment: Binding affinity towards 5-hydroxytryptamine 1A receptor from rat brain using [3H]-8-OH-DPAT as radioligand
T3 sequence (P19327 whole entry): T1 sequence (whole entry)

Mus musculus [6] = experiment: The compound was tested for antagonistic activity against apomorphine induced climbing in the mouse, percentages are for reduction in climbing after peroral administration; format: functional; conditions: po
Method in brief: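 Groups of 10 male CD1 mice (20–25 g) dosed po with test compound or vehicle at set times before apomorphine 0.88 mg/kg sc. Mice were placed singly in inverted wire cages and climbing was scored 0–2 at 10 and 20 min after apomorphine. Percent reduction in climbing is given at the stated dose.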

Rattus norvegicus = experiment: The compound was tested in vivo for induction of catalepsy in rat after ip administration; format: functional
Method in brief: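 Male rats (130–190 g), groups of five, injected ip with compound solution (1 mL/kg). Catalepsy assessed at three times by placing each paw on a 45 mm rubber bung; a paw held 15 s scores 1 (group maximum 20 = 100%). ED50 from percent catalepsy at the final reading, by adapted Litchfield–Wilcoxon.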

Mus musculus [7] = experiment: Percent reduction in apomorphine induced climbing in mouse at 50 mg/Kg of compound given perorally; format: functional
Method in brief: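 Male CD1 mice (20–25 g), groups of 10, given compound po (vehicle 0.1 mL/kg) at 50 mg/kg before apomorphine 0.88 mg/kg sc. Climbing in inverted open-ended wire cages scored 0–2 at 10 and 20 min after apomorphine; percent reduction in climbing at that dose reported.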

Mus musculus [8] = experiment: The compound was tested for antagonistic activity against apomorphine induced climbing in the mouse after po administration; format: functional; method in brief: as §1

SMILES	Ki [3] [nM]	Ki [5] [nM]	ED50 (Mus musculus [4]) [mg/kg]	ED50 (Rattus norvegicus) [mg/kg]	further results
c1ccc(N2CCC(CNCC3COc4ccccc4O3)CC2)nc1 (stereo in doubt; 13) [listing 1 of 2 here]					inhibition [1]: 82%; inhibition [2]: 84%
COc1ccccc1N1CCC(CNCC2COc3cccc(O)c3O2)CC1 (centres undefined)	> 500		33		inhibition [1]: 94%
c1ccc(N2CCC(CNCC3COc4ccccc4O3)CC2)nc1 (stereo in doubt; 12) [listing 1 of 2 here]			23		
c1cnc(NCCCNCC2COc3ccccc3O2)nc1 (centres undefined)		3.1	6		
c1cnc(NCC2CCN(CC3COc4ccccc4O3)CC2)nc1 (stereo in doubt; 8)	23	21			
O=C(CCCN1CCC(O)(c2ccc(Cl)cc2)CC1)c1ccc(F)cc1 [HALOPERIDOL]				0.44	ED50 (Mus musculus [6]): 0.16 mg/kg
CC1(CNCC2CCN(c3ncccn3)CC2)COc2ccccc2O1 (centres undefined)	132	195			
Cc1cc2c(s1)Nc1ccccc1N=C2N1CCN(C)CC1 [OLANZAPINE]			4.87	6.07	
c1cnc(N2CCC(CNC[C@H]3COc4ccccc4O3)CC2)nc1	18	2.7	9	44	
c1ccc(N2CCC(CNCC3COc4ccccc4O3)CC2)nc1 (stereo in doubt; 13) [listing 2 of 2 here]					Reduction (Mus musculus [7]): 55%
COc1ccccc1NCC1CCN(CC2COc3ccccc3O2)CC1 (centres undefined)	20	20	62		
c1ccc(N2CCC(CNCC3COc4ccccc4O3)CC2)nc1 (stereo in doubt; 12) [listing 2 of 2 here]					inhibition [1]: 98%; inhibition [2]: 98%
COc1ccccc1N1CCC(CNCC2COc3cccc(F)c3O2)CC1 (centres undefined)	12	16	4	23	
COc1cccc2c1OCC(CNCC1CCN(c3ncccn3)CC1)O2 (centres undefined)	234	128			
CC1Oc2ccccc2OC1CNCC1CCN(c2ncccn2)CC1 (centres undefined)	> 500	> 500	134	775	
COc1cccc2c1OC(CNCC1CCN(c3ncccn3)CC1)CO2 (centres undefined)	2.3	0.6	2.4		
Cc1nc2n(c(=O)c1CCN1CCC(c3noc4cc(F)ccc34)CC1)CCCC2 [RISPERIDONE]				1.75	ED50 (Mus musculus [6]): 0.3 mg/kg
c1cnc(NCC2CCN(CC3COc4ccccc4O3)CC2)nc1 (stereo in doubt; 9)	208	463			
COc1cccc(N2CCC(CNCC3COc4ccccc4O3)CC2)c1 (centres undefined)					Reduction (Mus musculus [8]): 45%
c1cnc(N2CCC(CNC[C@@H]3COc4ccccc4O3)CC2)nc1	117	25			Reduction (Mus musculus [7]): 77%
CN1CCN(C2=Nc3cc(Cl)ccc3Nc3ccccc32)CC1 [CLOZAPINE]				33.9	ED50 (Mus musculus [6]): 9.5 mg/kg
CN(CC1CCN(c2ncccn2)CC1)CC1COc2ccccc2O1 (centres undefined)	348				inhibition [1]: 85%

Now from value to compound, other results behind:

Ki [3] [nM]	Ki [5] [nM]	SMILES	ED50 (Mus musculus [4]) [mg/kg]	ED50 (Rattus norvegicus) [mg/kg]	further results
33	3	c1ccc2c(c1)OCC(CNCC1CCN(c3cccc4c3OCC4)CC1)O2 (centres undefined)	18	107	
94	17	Clc1ccccc1N1CCC(CNCC2COc3ccccc3O2)CC1 (centres undefined)			
44	15	COc1ccc(N2CCC(CNCC3COc4ccccc4O3)CC2)cc1 (centres undefined)	11		
47	29	c1ccc(N2CCC(CNCC3COc4ccccc4O3)CC2)cc1 (centres undefined)	39		
38	18	c1ccc2c(c1)OCC(CNCC1CCN(c3cccc4c3OCCO4)CC1)O2 (centres undefined)	32	> 200	
23	8	COc1ccccc1N1CCC(CNC[C@H]2COc3ccccc3O2)CC1	7	50	
74	37	COc1ccccc1N1CCC(CNC[C@@H]2COc3ccccc3O2)CC1	38		
